The list is not random: actives were taken first. Their share in the collection is about 1.4%.
JMJD2C inh: blocks human GASC-1 demethylase activity | hit rate 0.069% among 330,000 | AID 2099 | GST-JMJD2C(1-420) H3K9me3 demethylation, DELFIA europium | inhibition, % at 2.35 µM | Q9H3R0;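 active means more than half of a compound's replicate wells show inhibition beyond 50%, single wells judged on their own value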;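 further: signal counts dimethyl H3K9 product captured on neutravidin plate; 0% = median of DMSO wells and 100% = 0.3 times that DMSO median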
Target sequence (Q9H3R0 1-420 limits assumed): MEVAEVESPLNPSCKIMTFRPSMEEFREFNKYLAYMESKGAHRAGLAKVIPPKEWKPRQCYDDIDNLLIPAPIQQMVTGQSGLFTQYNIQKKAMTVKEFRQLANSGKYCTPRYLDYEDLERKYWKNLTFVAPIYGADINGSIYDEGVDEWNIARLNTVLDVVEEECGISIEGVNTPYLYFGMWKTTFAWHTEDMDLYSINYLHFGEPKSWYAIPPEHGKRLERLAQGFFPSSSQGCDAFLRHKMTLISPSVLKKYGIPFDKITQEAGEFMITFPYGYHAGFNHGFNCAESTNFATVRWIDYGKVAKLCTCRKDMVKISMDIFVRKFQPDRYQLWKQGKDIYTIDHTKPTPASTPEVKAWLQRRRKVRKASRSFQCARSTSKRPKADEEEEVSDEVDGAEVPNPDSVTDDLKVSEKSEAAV
T cell modulator: T cell immune modulators affecting CD8 T cell-vesicle binding; 2C CD8+ T cell-vesicle binding, flow cytometry; hits give low values; response (vesicle binding), % at 7 µM; hit rate 0.068% among 330,000;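 active means response, share of CD8 T cells binding vesicles, and their 90th percentile fluorescence all below set limits, cut at about 80% in these data, passing the limit was not always enough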;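 further: values below 100% mean blocked vesicle binding to the CD8+ T cells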
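System: murine 2C transgenic CD8+ T lymphocytes; also added: QL9-loaded Drosophila micro-vesicles; times: binding 1.5 h at 37 °C; measured by: flow cytometry, PE anti-B7-1 (FL2) versus Alexa647 anti-CD8 (FL8), PFA-fixed; control set: Peptide-free naked vesicles (low) and QL9 vesicles with 0.7% DMSO vehicle (high)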
HIF activator: HIF pathway transcriptional activation. U2OS HRE-luciferase reporter, luminescence; normalized: DMSO 0%, desferrioxamine 100%. activation, % at 7.5 µM (by protocol). hit rate 0.32% among 300,000. AID 1910;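 active means mean activation of at least 10% of the iron chelator positive control signal, with at least half of replicates also reaching 10%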
Mot1-301 SUMO: blocks SUMOylation pathway, rescuing yeast Mot1-301 growth | hit rate 1% among 320,000 | growth rescue, % at 18.8 µM | AID 2716 | S. cerevisiae Mot1-301 growth rescue, ATP luminescence, 38.5C; percent above DMSO median, 100 means doubled;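 active means every valid replicate shows activation above 250% relative to neutral control wells; inactive means the rest, any valid replicate at or below 250%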;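 further: OY570 slx delta 5 strain wells were the positive control but not used for scaling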
Mot1 SUMO dose: inhibits SUMO pathway, affecting Mot1-301 yeast growth; growth activity, percent, % at 42 µM; shares compounds with Mot1-301 SUMO; 2,300 tested, under 10 active; S. cerevisiae Mot1-301 galactose growth, ATP luminescence, 24 h; -100 = growth of slx-deleted rescue strain; AID 493004;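 active means Signal drops as the depositor expects, and the fitted half-maximal dose is no more than ten times the top valid tested dose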;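 further: more negative values mean stronger growth rescue toward the control strain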
* hit, by the source's call; i = inactive; . = not tested or not shown; + = active, no number; [ ] = dose if it differs, or a comment.

SMILES	JMJD2C inh	T cell modulator	HIF activator	Mot1-301 SUMO	Mot1 SUMO dose
O=[N+]([O-])c1ccc(-c2csc(N3CCc4ccccc4C3)n2)cc1	-1.6	115.6	0.1	366.7*	-0.2
COc1ccc(CN(CC(=O)NCc2ccc(F)cc2)C(=O)CCC(=O)Nc2ccccn2)cc1	-6.1	90.2	0.1	1.1	.
Cc1c(C)c2ccc(OCC(=O)N3CCN(c4ccc(F)cc4)CC3)c(C)c2oc1=O	-3.0	248.4	0.1	-6.0	.
CC1CC(=O)Nc2ccccc2N1C(=O)Cn1cnc2ccccc2c1=O (centres undefined)	1.8	473.6	.	5.2	.
CC(C)Cn1c(N)c(C(=O)COC(=O)COc2cccc(C(F)(F)F)c2)c(=O)n(C)c1=O	3.2	205.3	-0.4	-5.5	.
O=C(CCl)N(C1CCCC1)C1CCS(=O)(=O)C1 (centres undefined)	-0.3	351.2	-0.5	-3.9	.
Cc1cccc(CS(=O)(=O)Cc2ccc(C(=O)NCC3CCCO3)o2)c1 (centres undefined)	-1.7	131.3	-0.3	666.8*	0.5
Cc1cc(C(=O)OCC(=O)c2ccc3c(c2)OCCO3)c(C)o1	1.9	233.7	1.9	-10.9	.
O=c1oc(CCO)cc2ccc(Br)cc12	10.9	0.0	.	3.8	.
COc1ccc(NC(=O)CN2C(=O)c3ccccc3S2(=O)=O)cc1OC	-7.4	253.5	-0.1	403.5*	0.2
CCOC(=O)C(=O)NNc1ccc(F)cc1	-2.9	287.9	-0.4	412.9*	.
Cc1cccc2sc(N(CCCN3CCOCC3)C(=O)CS(=O)(=O)c3ccc(F)cc3)nc12	-3.3	503.2	0.0	307.7	.
Cc1cc(C)nc(N2CCCC(C(=O)NNC(=O)c3ccncc3)C2)n1 (centres undefined)	14.3	192.7	-0.1	-6.5	.
C[C@H]1CN(CCc2ccccc2)C(=O)[C@@H]1CC(=O)NCc1ccccc1	60.6*	886.4	-0.3	1.4	.
CCn1c(=O)c2c(n3c(=S)[nH]nc13)-c1ccccc1CC21CCCCC1	1.0	150.7	-0.1	-18.7	.
O=C(NC1=NCCS1)c1cccc(NC(=O)c2ccco2)c1	4.4	352.6	11.7*	3.4	.
CCn1nc(NS(=O)(=O)c2ccccc2)c2cc3cccc(C)c3nc21	-1.2	489.4	0.1	10.4	.
O=C(NCCC1CC1(Cl)Cl)Nc1ccccc1 (centres undefined)	-6.2	217.0	0.1	-2.8	.
CC1(C)C=C(c2ccc(O)cc2)CC(C)(C)N1	-4.4	.	0.9	659.6*	1.3
O=C(Cn1nc(C(F)(F)F)c2c1CCCC2)N1CCOCC1	-4.4	286.6	-0.4	772.3*	-0.2
CC(C(=O)N1CCN(C(=O)c2ccco2)CC1)n1sc2ccccc2c1=O (centres undefined)	-10.4	300.8	-0.1	379.9*	1.0
CCOC(=O)c1cc(CC)sc1NC(=O)c1ccc([N+](=O)[O-])c(N2CCOCC2)c1	-1.8	215.2	-0.4	371.0*	.
O=C(CCNC(=O)c1ccc(Cl)cc1)NCc1ccco1	-5.7	202.1	.	5.5	.
CCCn1c(N)cc(=O)n(CCC)c1=O	2.1	352.7	0.5	792.1*	0.0
CCCN1CCN(CCCNC(=O)CCn2nc(-c3ccccc3)ccc2=O)CC1	-4.9	126.9	0.3	565.5*	0.4
SMILES	JMJD2C inh	T cell modulator	HIF activator	Mot1-301 SUMO	Mot1 SUMO dose
CC1=Nc2ccccc2/C1=C\c1nc(-c2ccccc2)oc1O	36.3	224.9	0.7	622.8*	-1.4
Nc1ncnc2nc(SCC(=O)N3CCN(c4ccccc4)CC3)[nH]c12	-2.6	342.0	-0.6	+	0.4
Cc1ccc(Oc2ccc(OCC(=O)Nc3ccncc3)cc2)cc1	1.8	310.5	.	378.1*	0.0
O=C(COc1cccnc1[N+](=O)[O-])Nc1ccc2c(c1)CCC2	-6.2	462.0	0.2	811.0*	0.2[21 µM]
COc1ccc(NC(=O)N(C)C[C@H]2Oc3ccc(NC(=O)Cn4cnnn4)cc3C(=O)N([C@H](C)CO)C[C@@H]2C)cc1	10.0	188.4	.	3.5	.
COc1ccccc1CNCc1cc(OC)c(OC)c(OC)c1	-19.9	308.2	0.0	+	-0.5
CCOC(=O)c1c(NC(=O)C2C3C=CC(C3)C2C(=O)O)sc2c1CCC(CC)C2 (centres undefined)	24.6	266.7	-0.3	-10.9	.
CCCCOc1ccc(C(=O)Nc2ccc(CN3CCOCC3)cc2)cc1	1.4	279.0	0.0	361.7*	0.3

Screening data: PubChem BioAssay, several laboratories
